According to ChEMBL document CHEMBL5154634, “A Modular Synthetic Route Involving N-Aryl-2-nitrosoaniline Intermediates Leads to a New Series of 3-Substituted Halogenated Phenazine Antibacterial Agents” (J Med Chem, 2021):
In brackets after ≈: the same amount, converted by molar mass. Activity calls are given as the source filed them. The calls are words filed in the database; no cut-off is given here.

Columns and labels:
[1] = test system: Staphylococcus epidermidis; test: Bactericidal activity against methicillin-resistant Staphylococcus epidermidis ATCC 35984 planktonic cells assessed as planktonic eradication incubated for 24 hrs followed by incubation for overnight in fresh medium by Calgary biofilm device assay; type: functional
In short: (§1)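 Calgary biofilm device. Biofilms grown 24 h at 37 °C in TSB with 0.5% glucose, then challenged 24 h with twofold compound dilutions. 20 μL of challenge medium transferred into fresh TSB with 0.5% glucose and incubated overnight at 37 °C. MBC is the concentration with no visible turbidity. At least three independent experiments.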

Enterococcus faecalis [2] = test: Bactericidal activity against […] Enterococcus faecalis OG1RF ATCC 47077 planktonic cells assessed as planktonic eradication incubated for 24 hrs followed by incubation for overnight in fresh medium by Calgary biofilm device assay; type: functional
In short: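 Calgary biofilm device in BHI. Biofilms grown 24 h at 37 °C and challenged 24 h with twofold compound dilutions. Challenge medium subcultured 1:10 into fresh BHI overnight at 37 °C. MBC is the concentration with no turbidity. At least three independent experiments.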

Enterococcus faecalis [3] = test: Antibiofilm activity against Enterococcus faecalis OG1RF ATCC 47077 biofilms assessed as biofilm eradication incubated for 24 hrs followed by incubation for 24 hrs in fresh medium by Calgary biofilm device assay; type: functional
In short: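 Calgary biofilm device. Biofilms grown 24 h at 37 °C in BHI from mid-log culture diluted 1000-fold. Pegs washed and then challenged 24 h with twofold serial dilutions. Pegs moved to fresh BHI for 24 h recovery. MBEC = lowest concentration leaving no turbidity; at least three independent experiments.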

[4] = test system: Staphylococcus epidermidis; test: Antibiofilm activity against methicillin-resistant Staphylococcus epidermidis ATCC 35984 biofilms assessed as biofilm eradication incubated for 24 hrs followed by incubation for 24 hrs in fresh medium by Calgary biofilm device assay; type: functional
In short: (§2)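 Calgary biofilm device. Mid-log culture diluted 1000-fold in TSB with 0.5% glucose; biofilms grown on pegs 24 h at 37 °C. Pegs washed and challenged with twofold compound dilutions for 24 h at 37 °C, then moved to fresh medium for 24 h. MBEC is the lowest concentration leaving wells non-turbid. At least three independent experiments.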

Enterococcus faecium [5] = test: Bactericidal activity against methicillin-resistant vancomycin-resistant Enterococcus faecium ATCC 700221 planktonic cells assessed as planktonic eradication incubated for 24 hrs followed by incubation for overnight in fresh medium by Calgary biofilm device assay; type: functional; in short: as §1
Staphylococcus aureus [6] = test: Antibiofilm activity against methicillin-resistant Staphylococcus aureus BAA-44 biofilms assessed as biofilm eradication incubated for 24 hrs followed by incubation for 24 hrs in fresh medium by Calgary biofilm device assay; type: functional; in short: as §2
Enterococcus faecium [7] = test: Antibiofilm activity against methicillin-resistant vancomycin-resistant Enterococcus faecium ATCC 700221 biofilms assessed as biofilm eradication incubated for 24 hrs followed by incubation for 24 hrs in fresh medium by Calgary biofilm device assay; type: functional; in short: as §2
Staphylococcus aureus [8] = test: Antibacterial activity against methicillin-resistant Staphylococcus aureus 138 assessed as bacterial growth inhibition; type: functional
Enterococcus faecium [9] = test: Antibacterial activity against vancomycin-resistant Enterococcus faecium ATCC 700221 assessed as bacterial growth inhibition incubated for 16 hrs by broth microdilution susceptibility test; type: functional
In short: (§3)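 CLSI broth microdilution with 11 twofold dilutions (0.05–50 μM). Medium was LB for the staphylococci and BHI for VRE 700221. About 10^5 cells per well from a log-phase culture. […] DMSO vehicle up to 0.5% v/v. At least three independent experiments.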

Staphylococcus aureus [10] = test: Antibacterial activity against methicillin-resistant Staphylococcus aureus BAA-1707 assessed as bacterial growth inhibition incubated for 16 hrs by broth microdilution susceptibility test; type: functional
In short: (§4)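 CLSI broth microdilution with 11 twofold dilutions (0.05–50 μM). About 10^5 cells per well from a log-phase culture. DMSO vehicle up to 0.5% v/v. At least three independent experiments.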

Staphylococcus aureus [11] = test: Antibacterial activity against methicillin-resistant Staphylococcus aureus clinical isolate 1 assessed as bacterial growth inhibition; type: functional
[12] = Dissociation constant, pKa of the compound at 125 uM by UV-vis spectrophotometric analysis; type: physicochemical
In short: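 Compound at 125 μM final in phosphate buffers (KH₂PO₄/Na₂HPO₄) in 1:1 water/methanol, pH 4.07–9.66; ammonium hydroxide added for pH above 9.80. UV-vis scans 200–800 nm to find λmax of phenol and phenolate forms. Absorbance at each λmax plotted against pH.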

Staphylococcus aureus [13] = test: Antibiofilm activity against methicillin-resistant Staphylococcus aureus BAA-1707 biofilms assessed as biofilm eradication incubated for 24 hrs followed by incubation for 24 hrs in fresh medium by Calgary biofilm device assay; type: functional; in short: as §2
J774 = test: Cytotoxicity against mouse J774 cells assessed as reduction in cell viability […] by Alamar blue assay; type: toxicity, cell-based
[14] = test system: Staphylococcus epidermidis; test: Antibacterial activity against methicillin-resistant Staphylococcus epidermidis ATCC 35984 assessed as bacterial growth inhibition incubated for 16 hrs by broth microdilution susceptibility test; type: functional; in short: as §4
Staphylococcus aureus [15] = test: Bactericidal activity against methicillin-resistant Staphylococcus aureus BAA-1707 planktonic cells assessed as planktonic eradication incubated for 24 hrs followed by incubation for overnight in fresh medium by Calgary biofilm device assay; type: functional; in short: as §1
[16] = test system: Staphylococcus epidermidis; test: Antibiofilm activity against methicillin-resistant Staphylococcus epidermidis ATCC 35984 biofilms assessed as reduction of viable biofilm cells at MBEC measured by CBD assay; type: functional
In short: (§5)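 After the Calgary biofilm device assay, treated and untreated pegs were removed, sonicated 30 min in PBS and plated for CFU per peg. Log10 reduction of viable biofilm cells at the MBEC determined by comparison with untreated pegs. At least three independent experiments.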

HepG2 = test: Cytotoxicity against human HepG2 cells assessed as reduction in cell viability […] by Alamar blue assay; type: toxicity, cell-based
[17] = Binding affinity to Fe2+ assessed as compound-Fe2+ complex formation by UV-vis spectroscopy
[18] = test system: Mycobacterium tuberculosis; test: Antibacterial activity against Mycobacterium tuberculosis CDC1551 assessed as bacterial growth inhibition incubated for 5 days by luminescence based analysis; type: functional; conditions: CDC1551, 120 h, time 5 day
In short: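 Bioluminescent Mtb-lux CDC1551 reporter grown in Middlebrook 7H9 with 0.05% Tween 80, 10% OADC and kanamycin to OD600 0.4–0.8, then diluted to OD600 0.02. Added to twofold drug dilutions (0.003–200 μM). Incubated 5 days at 37 °C, 5% CO2. Luminescence read against 1% DMSO and 10 μM rifampicin controls to give % growth inhibition. MIC taken from a modified Gompertz fit.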

Erythrocyte = test: Hemolytic activity against human RBC at 200 uM measured after 1 hr; type: toxicity, cell-based
In short: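 2% hRBCs exposed to compound at 200 μM final, added from DMSO stock, for 1 h at 37 °C. Supernatant OD read at 405 nm. Hemolysis normalized between DMSO (0%) and Triton X (100%); three independent experiments.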

[19] = test system: Mycobacterium tuberculosis; test: Antibacterial activity against Mycobacterium tuberculosis H37Ra ATCC 25177 assessed as bacterial growth inhibition incubated for 7 days by absorbance based analysis; type: functional; conditions: H37Ra ATCC 25177, 168 h, time 7 day
In short: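 H37Ra grown 2 weeks in Middlebrook 7H9, then diluted to OD600 0.01. Compounds added in twofold dilutions, final 0.024–50 μM, with 0.5% DMSO and streptomycin as positive control. Incubated 7 days at 37 °C. MIC is the lowest concentration with no growth, with OD600 recorded. At least three independent experiments.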

Staphylococcus aureus [20] = test: Antibacterial activity against methicillin-resistant Staphylococcus aureus 147 assessed as bacterial growth inhibition; type: functional
Staphylococcus aureus [21] = test: Antibacterial activity against methicillin-resistant Staphylococcus aureus 129 assessed as bacterial growth inhibition; type: functional
[22] = test system: Staphylococcus epidermidis; test: Antibiofilm activity against methicillin-resistant Staphylococcus epidermidis ATCC 35984 biofilms assessed as reduction of viable biofilm cells at 3.13 uM measured by CBD assay; type: functional
Staphylococcus aureus [23] = test: Antibacterial activity against methicillin-resistant Staphylococcus aureus BAA-44 assessed as bacterial growth inhibition incubated for 16 hrs by broth microdilution susceptibility test; type: functional; in short: as §3
Staphylococcus aureus [24] = test: Antibacterial activity against methicillin-resistant Staphylococcus aureus clinical isolate 2 assessed as bacterial growth inhibition; type: functional
Staphylococcus aureus [25] = test: Antibacterial activity against methicillin-resistant Staphylococcus aureus 156 assessed as bacterial growth inhibition; type: functional
Staphylococcus aureus [26] = test: Antibiofilm activity against methicillin-resistant Staphylococcus aureus BAA-1707 biofilms assessed as reduction of viable biofilm cells at MBEC measured by CBD assay; type: functional; in short: as §5
Enterococcus faecalis [27] = test: Antibacterial activity against Enterococcus faecalis OG1RF ATCC 47077 assessed as bacterial growth inhibition incubated for 16 hrs by broth microdilution susceptibility test; type: functional
HeLa = test: Cytotoxicity against human HeLa cells assessed as reduction in cell viability incubated for 24 hrs by LDH release assay; type: toxicity, cell-based
In short: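 HeLa cells in DMEM with 10% FBS, treated at 70–80% confluence with 25, 50 and 100 μM for 24 h. LDH in supernatant measured by 30 min reaction at room temperature, then stop solution and absorbance at 490 nm. Controls: 2% Triton X-100 (maximum), medium only, DMSO vehicle. Three independent experiments.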

Staphylococcus aureus [28] = test: Antibiofilm activity against methicillin-resistant Staphylococcus aureus BAA-1707 biofilms assessed as biofilm killing at MBEC measured by CBD assay; type: functional
[29] = test system: Staphylococcus epidermidis; test: Antibiofilm activity against methicillin-resistant Staphylococcus epidermidis ATCC 35984 biofilms assessed as biofilm killing at 3.13 uM measured by CBD assay; type: functional

CN[C@H](CC(C)C)C(=O)N[C@H]1C(=O)N[C@@H](CC(N)=O)C(=O)N[C@H]2C(=O)N[C@H]3C(=O)N[C@H](C(=O)N[C@H](C(=O)O)c4cc(O)cc(O)c4-c4cc3ccc4O)[C@H](O)c3ccc(c(Cl)c3)Oc3cc2cc(c3O[C@@H]2O[C@H](CO)[C@@H](O)[C@H](O)[C@H]2O[C@H]2C[C@](C)(N)[C@H](O)[C@H](C)O2)Oc2ccc(cc2Cl)[C@H]1O [VANCOMYCIN] showed an MBC [1] of 2 µM (≈ 2.9 µg/mL), an MBC (Enterococcus faecalis [2]) of 11.7 µM (≈ 17 µg/mL) and an MBEC (Enterococcus faecalis [3]) greater than 2000 µM. The MBEC [4] was greater than 2000 µM, the MBC (Enterococcus faecium [5]) was 750 µM (≈ 1090 µg/mL) and the MBEC (Staphylococcus aureus [6]) was greater than 2000 µM. For the same compound, the MBEC (Enterococcus faecium [7]) was greater than 2000 µM.

For Oc1c(Br)c(Cl)c(Br)c2nc3c(Cl)cc(Cl)cc3nc12, the MIC (Staphylococcus aureus [8]) was 0.47 µM (≈ 0.215 µg/mL), the MBC [1] was 0.59 µM (≈ 0.27 µg/mL) and the MIC (Enterococcus faecium [9]) was 0.08 µM (≈ 0.0366 µg/mL). For the same compound, the MIC (Staphylococcus aureus [10]) was 0.59 µM (≈ 0.27 µg/mL), the MIC (Staphylococcus aureus [11]) was 0.47 µM (≈ 0.215 µg/mL) and the pKa at 125 µM [12] was 6.07. It also gave an MBEC (Staphylococcus aureus [13]) of 3.13 µM, an IC50 (J774) greater than 200 µM and an MIC [14] of no more than 0.05 µM. The MBC (Enterococcus faecalis [2]) was 3.13 µM (≈ 1.43 µg/mL), the MBC (Staphylococcus aureus [15]) was 1.56 µM (≈ 0.713 µg/mL) and the Activity [16] was 3.18 log10CFU. The IC50 (HepG2) was greater than 200 µM, the MBEC [4] was 0.3 µM and the Activity [17] was “Active”. For the same compound, the MIC [18] was 0.8 µM (≈ 0.366 µg/mL), the Activity (Erythrocyte) was “<= 1%” and the MIC [19] was 6.25 µM (≈ 2.86 µg/mL). The MIC (Staphylococcus aureus [20]) was 0.47 µM (≈ 0.215 µg/mL), the MIC (Staphylococcus aureus [21]) was 0.47 µM (≈ 0.215 µg/mL) and the Activity [22] was 5 log10CFU. It also gave an MIC (Staphylococcus aureus [23]) of 0.15 µM (≈ 0.0686 µg/mL), an MIC (Staphylococcus aureus [24]) of 0.47 µM (≈ 0.215 µg/mL) and an MBC (Enterococcus faecium [5]) of 0.39 µM (≈ 0.178 µg/mL). It also gave an MIC (Staphylococcus aureus [25]) of 0.47 µM (≈ 0.215 µg/mL), an Activity (Staphylococcus aureus [26]) of 3.03 log10CFU and an MIC (Enterococcus faecalis [27]) of 0.3 µM (≈ 0.137 µg/mL). It also gave an IC50 (HeLa) greater than 100 µM, an Activity (Staphylococcus aureus [28]) of 99.9% and an MBEC (Enterococcus faecium [7]) of 0.2 µM. For the same compound, the Activity [29] was 99.999%.
